Columns and labels:
Type in all cases: functional
[1] = organism: Rattus norvegicus; assay: Compound tested for the percentage of CO2 expired in rat was determined in 0-2 hr
In short: (§1)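 14C label on the acetaldehyde moiety, diluted with unlabeled carrier in water and given at 8.0 mmol/kg (1.0 mL/100 g; radioactivity of the solution counted in duplicate). Two male Sprague-Dawley-descent rats (207 g, 247 g) were fasted overnight and housed in all-glass metabolism cages. Expired CO2 went into two successive cold methoxyethanol/ethanolamine (2:1) traps, sampled at 2, 4, 8, 16 and 24 h. Duplicates were counted by liquid scintillation, and values are the mean ± SD of two animals.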

[2] = tested on: Rattus norvegicus; assay: Compound tested for the percentage of administration dose excreted in rat feces was determined in 0-24 hr
In short: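 A radiolabeled dose (14C in the acetaldehyde moiety, with carrier, in water) of 8.0 mmol/kg at 1.0 mL/100 g went to two overnight-fasted male Sprague-Dawley-descent rats (207 g, 247 g) in all-glass metabolism cages. Feces collected over 24 h were lyophilized and pulverized, and 250-mg samples were combusted to 14CO2 for scintillation counting. Values are the mean ± SD of two animals.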

[3] = tested on: Rattus norvegicus; assay: Compound tested for the percentage of administered dose excreted in rat urine was determined in 0-24 hr
In short: (§2)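 Labeled material (14C on the acetaldehyde part, with unlabeled carrier, in water) was dosed at 8.0 mmol/kg, 1.0 mL/100 g, to two overnight-fasted male Sprague-Dawley-descent rats (207 g, 247 g) kept in all-glass metabolism cages. Urine was collected separately at 2, 4, 8, 16 and 24 h. Duplicate samples were counted by liquid scintillation, and results are averaged ± SD across the two animals.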

[4] = tested on: Rattus norvegicus; assay: Compound tested for the percentage of administered dose excreted in rat urine was determined in 0-2 hr; in short: as §2
[5] = organism: Rattus norvegicus; assay: Compound tested for the percentage of CO2 expired in rat was determined in 8-16h; in short: as §1
[6] = tested on: Rattus norvegicus; assay: Compound tested for the percentage of administered dose excreted in rat urine was determined in 2-4h; in short: as §2
[7] = tested on: Rattus norvegicus; assay: Compound tested for the percentage of administered dose excreted in rat urine was determined in 4-8h; in short: as §2
[8] = organism: Rattus norvegicus; assay: Compound tested for the percentage of CO2 expired in rat was determined in 4-8h; in short: as §1
[9] = organism: Rattus norvegicus; assay: Compound tested for the percentage of CO2 expired in rat was determined in 16-24h; in short: as §1
[10] = tested on: Rattus norvegicus; assay: Compound tested for the percentage of administered dose excreted in rat urine was determined in 16-24h; in short: as §2
[11] = organism: Rattus norvegicus; assay: Compound tested for the percentage of CO2 expired in rat was determined in 0-24 hr; in short: as §1
[12] = tested on: Rattus norvegicus; assay: Compound tested for the percentage of administered dose excreted in rat urine was determined in 8-16h; in short: as §2
[13] = organism: Rattus norvegicus; assay: Compound tested for the percentage of CO2 expired in rat was determined in 2-4h; in short: as §1

Question: With CC1N[C@@H](C(=O)O)C(C)(C)S1 (stereo partly drawn) as the molecule, how does the Excreted [1] read?
Answer: Its Excreted is 2.01%.

Question: What about the Excreted [2] of the same molecule?
Answer: The Excreted was 1.38%.

Question: What about the Excreted [3] of the same molecule?
Answer: The Excreted was 79.2%.

Question: And the Excreted [4]?
Answer: The Excreted was 36.3%.

Question: What about the Excreted [5] of the same molecule?
Answer: Its Excreted is 0.48%.

Question: And the Excreted [6]?
Answer: The Excreted was 25.9%.

Question: What about the Excreted [7] of the same molecule?
Answer: Its Excreted is 12.7%.

Question: And the Excreted [8]?
Answer: Its Excreted is 1.36%.

Question: And the Excreted [9]?
Answer: Its Excreted is 0.28%.

Question: And the Excreted [10]?
Answer: The Excreted was 1.18%.

Question: And the Excreted [11]?
Answer: Its Excreted is 5.83%.

Question: And the Excreted [12]?
Answer: Its Excreted is 3.12%.

Question: What about the Excreted [13] of the same molecule?
Answer: The Excreted was 1.7%.

— ChEMBL document CHEMBL1123804, “Beta-substituted cysteines as sequestering agents for ethanol-derived acetaldehyde in vivo” (1987)
